Results from ChEMBL document CHEMBL4837193 (Eur J Med Chem, 2021).
Blank lines part the entries; values can stand above or below the compound they belong to.

Tests used:
HeLa = assay: Antiproliferative activity against human HeLa cells assessed as cell growth inhibition after 48 hrs by MTT assay; format: functional, cell-based
Procedure, shortened: (§1)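 Cells grown at 37 °C with CO2 in RPMI-1640 or DMEM plus 10% FBS. Seeded at 2 × 10³ per well, attached 24 h, then medium changed. Compound exposure 48 h at 37 °C, DMSO 0.1% as vehicle. MTT added and incubated a further 4 h. Crystals dissolved, absorbance read at 570 nm. IC50 from curve fitting, mean ± SD of three independent experiments.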

T47D = assay: Antiproliferative activity against human T47D cells assessed as cell growth inhibition after 48 hrs by MTT assay; format: functional, cell-based
HepG2 = assay: Antiproliferative activity against human HepG2 cells assessed as cell growth inhibition after 48 hrs by MTT assay; format: functional, cell-based; details: HepG2, 48 h; procedure, shortened: as §1
Tubulin (Homo sapiens) = Tubulin (Homo sapiens) (UniProt P68371+Q9H4B7+P0DPH7+P68366+Q13509+Q71U36+P04350+Q3ZCM7+P07437+P68363+Q9BQE3+Q6PEY2+Q13885+Q9BVA1+Q9BUF5); assay: Inhibition of tubulin polymerization (unknown origin) at 10 uM measured after 30 mins every 1 min for 20 mins by spectrophotometric method; format: protein-complex assay
Procedure, shortened: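 Tubulin at 2 mg/mL in PEM buffer (100 mM PIPES pH 6.9, 1 mM MgCl2, 1 mM EGTA, 5% glycerol) preincubated on ice with compound or DMSO, then GTP added. After 0.5 h, A340 read every 1 min for 20 min at 37 °C. Plateau values used. Single-point inhibition at 10 µM; IC50 is the concentration halving polymerization at 20 min, mean ± SD of three experiments.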

HCT-116 = assay: Antiproliferative activity against human HCT-116 cells assessed as cell growth inhibition after 48 hrs by MTT assay; format: functional, cell-based; details: HCT-116, 48 h; procedure, shortened: as §1
A549 = assay: Antiproliferative activity against human A549 cells assessed as cell growth inhibition after 48 hrs by MTT assay; format: functional, cell-based; details: A549, 48 h; procedure, shortened: as §1
HEK293 = assay: Antiproliferative activity against human HEK293 cells assessed as cell growth inhibition after 48 hrs by MTT assay; format: cell-based; details: HEK293, 48 h; procedure, shortened: as §1
HT-29 = assay: Antiproliferative activity against human HT29 cells assessed as cell growth inhibition after 48 hrs by MTT assay; format: functional, cell-based; details: HT-29, 48 h

Structure (SMILES): COc1ccc(/C=C\c2cc(OC)c(OC)c(OC)c2)cc1O [COMBRETASTATIN A4]
IC50 (T47D): 0.027 µM | IC50 (HepG2): 5.29 µM

Structure (SMILES): COc1ccc(-c2ccnc3nc(-c4cc(OC)c(OC)c(OC)c4)nn23)cc1F
IC50 (HeLa): > 30 µM

Structure (SMILES): COc1ccc(-c2ccnc3nc(-c4cc(OC)c(OC)c(OC)c4)nn23)cc1[N+](=O)[O-]
IC50 (HeLa): > 30 µM

Structure (SMILES): COc1cc(-c2nc3nccc(-c4cccnc4)n3n2)cc(OC)c1OC
IC50 (HeLa): > 30 µM

Structure (SMILES): COc1cc(-c2nc3nccc(-c4ccc(Cl)c(Cl)c4)n3n2)cc(OC)c1OC
IC50 (HeLa): > 30 µM

Structure (SMILES): COc1cc(-c2nc3nccc(-c4cc(Cl)c(NC(C)=O)c(Cl)c4)n3n2)cc(OC)c1OC
IC50 (HeLa): > 30 µM

Structure (SMILES): COc1ccc(-c2ccnc3nc(-c4cc(OC)c(OC)c(OC)c4)nn23)cc1OC
IC50 (HeLa): > 30 µM

More lines, main results first:

IC50 (HeLa): > 30 µM
Structure (SMILES): COC(=O)c1ccc(-c2ccnc3nc(-c4cc(OC)c(OC)c(OC)c4)nn23)cc1

IC50 (HeLa): > 30 µM
Structure (SMILES): COc1cc(-c2ccnc3nc(-c4ccc(Cl)c(Cl)c4)nn23)cc(OC)c1OC

inhibition (Tubulin (Homo sapiens)): 16% | IC50 (T47D): 5.67 µM | IC50 (HCT-116): 22.4 µM | IC50 (HeLa): 0.28 µM | IC50 (A549): 34.6 µM | IC50 (HepG2): > 100 µM | IC50 (HT-29): 1.66 µM
Structure (SMILES): COc1ccc(-c2nc3nccc(-c4cc(OC)c(OC)c(OC)c4)n3n2)cc1NC(C)=O
IC50 (HEK293): 82.1 µM

IC50 (HeLa): > 30 µM
Structure (SMILES): COc1cc(-c2ccnc3nc(-c4ccc(C)cc4)nn23)cc(OC)c1OC

IC50 (HeLa): 28.6 µM
Structure (SMILES): COc1cc(-c2nc3nccc(-c4cccc5ccccc45)n3n2)cc(OC)c1OC

IC50 (HeLa): 22.2 µM
Structure (SMILES): COc1cc(-c2nc3nccc(-c4ccc(NC(C)=O)cc4)n3n2)cc(OC)c1OC

inhibition (Tubulin (Homo sapiens)): 12% | IC50 (T47D): > 100 µM | IC50 (HCT-116): 91.1 µM | IC50 (HeLa): 0.4 µM | IC50 (A549): > 100 µM | IC50 (HepG2): 41.2 µM | IC50 (HT-29): 11.5 µM
Structure (SMILES): COc1ccc(-c2ccnc3nc(-c4cc(OC)c(OC)c(OC)c4)nn23)cc1N
IC50 (HEK293): > 100 µM
